Screening results as filed in PubChem BioAssay.
Runt-CBFb FRET: inhibitors of RUNX1 Runt–CBFb binding, primary screen, biochemical, FRET, Cerulean-Runt, Venus-CBFb, uHTS; Runt-related transcription factor 1 (Homo sapiens) + Core-binding factor subunit beta …; AID 1496, 2009; inhibition, % at 20 µM; Cerulean-Runt/Venus-CBFb FRET ratio 530/480, 1 h; 0.46% of 220,000 active;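 active = inhibition over about 50% at 20 µM in the single-dose screen, limit read from the data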;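 note: 0% = DMSO wells and 100% = excess unlabeled CBFb competitor control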
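test system = Cerulean-tagged RUNX1 Runt domain (FRET donor) fusion protein | reagent = Venus-CBFb binding partner, 100 nM | incubation = protein complex preformed 1 h, compound exposure 1 h, room temperature, dark | detection = FRET fluorescence | read-out basis = loss of energy transfer signal | controls = 5 µM unlabeled CBFb as full-inhibition high control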
Runt-SMMHC FRET: inhibitors of RUNX1 Runt–CBFb-SMMHC binding, primary screen, biochemical, FRET, Cerulean-Runt, Venus-CBFb-SMMHC, uHTS; Cerulean-Runt/Venus-CBFb-SMMHC FRET ratio 530/480, 1 h; inhibition, % at 20 µM; 0.74% of 220,000 active;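 active = mean inhibition across duplicate retests at 20 µM reaching about 50%, limit read from the data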;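 note: 0% = DMSO wells and 100% = wells with excess untagged CBFb-SMMHC; inhibitors lower the FRET ratio by blocking Runt binding to CBFb-SMMHC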
RanGTP-Imp inh: inhibitors of RanGTP-importin-beta interaction, primary screen, biochemical, FRET, CFP-Ran, YFP-importin-beta, homogeneous; inhibition, % (test concentration not listed); 1.1% of 300,000 active; Ran GTPase (GTP-bound) - importin-beta complex; cell-free CFP-Ran/YFP-importin-beta FRET ratio; AID 2216, 2009;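 active = more than half of the replicate wells show a fall in the fluorescence ratio signal beyond about 16%, limit read from the data, passing the limit was not always enough; inconclusive = exactly half of the replicate wells pass the set limit; inactive = fewer than half of replicates pass the limit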;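 note: 0% = DMSO wells and 100% = Ran loaded with GDP instead of GTP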
TNF death inh: inhibitors of TNF-alpha triggered necroptosis, primary screen, cell-based, Jurkat FADD-/-, single concentration; 0.068% of 220,000 active; activation (protection from cell death), % at 10 µM; Jurkat FADD-/- TNF necroptosis rescue, ATP luminescence, 24 h; 0 = TNF only, 100 = no-TNF cells;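 active = activation, meaning protection from cell death, of at least 50% relative to plate controls; inactive = activation below 50%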;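 note: necroptosis triggered by 40 ng/mL TNF-alpha added together with compound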
Hck Nef HTS: inhibitors of Nef-activated human Hck kinase, primary screen, biochemical, Z-Lyte FRET, 384-well, Hck-YEEI. Tyrosine-protein kinase HCK (Homo sapiens), P08631. Recombinant Hck-YEEI plus Nef, Z-Lyte FRET kinase assay. inhibition, % at 20 µM. 0.68% of 220,000 active;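 active = Hck-Nef kinase inhibition above about 50%, limit read from the data; inactive = inhibition below that limit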;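 note: 0% = DMSO with Hck plus Nef and 100% = Hck alone without Nef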
Target sequence (P08631 whole entry, looked up): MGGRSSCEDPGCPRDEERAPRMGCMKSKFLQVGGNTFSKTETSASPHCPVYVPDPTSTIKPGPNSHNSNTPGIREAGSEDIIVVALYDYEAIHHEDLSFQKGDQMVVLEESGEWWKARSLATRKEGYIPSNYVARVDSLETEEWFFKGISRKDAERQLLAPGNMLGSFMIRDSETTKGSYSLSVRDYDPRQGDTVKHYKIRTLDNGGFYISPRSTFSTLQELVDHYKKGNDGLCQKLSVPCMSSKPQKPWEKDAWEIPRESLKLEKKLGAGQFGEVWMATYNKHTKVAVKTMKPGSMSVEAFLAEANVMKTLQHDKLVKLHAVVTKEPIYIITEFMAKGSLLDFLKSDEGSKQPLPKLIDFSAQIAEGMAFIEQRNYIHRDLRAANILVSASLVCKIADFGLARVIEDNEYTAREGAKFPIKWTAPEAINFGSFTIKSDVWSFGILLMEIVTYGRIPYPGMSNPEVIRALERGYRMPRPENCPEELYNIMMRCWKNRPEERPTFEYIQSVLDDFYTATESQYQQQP
L929 necroptosis: inhibitors of zVAD-triggered necroptosis, primary screen, L929 cells; L929 zVAD necroptosis rescue, ATP luminescence, 24 h; with zVAD 60 µM; viability rescue, % at 10 µM; 0.38% of 220,000 active; AID 1377, 2008;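 active = activation, scaled between plate controls, above about 75%, limit read from the data; inactive = activation under that limit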;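 note: 0% = zVAD with DMSO and 100% = DMSO alone without zVAD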
YIC counter: YIC intramolecular FRET probe signal interference, dose response, counter-screen for RanGTP-importin-beta inhibitor project, biochemical, fluorescence FRET. 40% of 1,000 active. shares compounds with RanGTP-Imp inh. AID 435026, 2010. IC50, µM. Purified YIC probe, intramolecular FRET ratio YFP/CFP;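 active = fitted half-maximal inhibitory concentration no more than tenfold above the top dose tested; inconclusive = flat fit with 30 to 70% activity, or poor fit; inactive = half-maximal concentration beyond tenfold above the top dose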
* marks the source's active call; other numbers are inactive results; ? = inconclusive; · = no result shown. This is a sample that favours compounds with a hit; in the whole collection about 2.1% have one here.

SMILES	Runt-CBFb FRET	Runt-SMMHC FRET	RanGTP-Imp inh	TNF death inh	Hck Nef HTS	L929 necroptosis	YIC counter
Oc1c(CN2CCCCC2)cc(Br)c2cccnc12	4.2	-9.1	?	-15.7	1.0	0.7	·
c1ccc(N2CCN(c3nc4cc5c(cc4s3)OCCO5)CC2)cc1	0.9	2.9	8.9	-2.6	0.0	-0.3	·
O=c1[nH]c2c(s1)C(c1ccco1)C1C3CCC(C3)C1S2 (stereo unspecified)	7.7	4.1	24.3*	-0.5	-18.9	-0.6	>50
CC(C)c1nc(SCC(=O)c2c[nH]c3ccccc23)n[nH]1	1.4	-5.1	4.9	-1.6	1.5	1.5	·
COCCNC(=O)c1cnn2c(C(F)F)cc(-c3ccc(C)cc3)nc12	45.6	92.2	18.0*	-2.6	-6.5	1.7	42.4*
COc1ccc([N+](=O)[O-])cc1NC(=O)CSc1ncccn1	1.5	-1.3	19.7*	0.0	-10.7	0.1	>50
Cc1cc(CNC(=O)COc2ccc(F)cc2)c2ccccc2n1	0.5	-1.3	17.5*	0.6	3.0	0.7	>50
CC1(C)CC(=O)C/C(=N\NC(=O)C2CC23CCC3)C1 (stereo unspecified)	2.0	0.6	18.2*	0.5	1.0	-0.1	>50
COc1ccc(NS(=O)(=O)c2ccc(OCC(=O)N3CCOCC3)cc2)cc1Cl	·	·	1.1	·	·	·	·
CCOC(=O)N1CCN(c2cc(=O)n(C3CCCCC3)c(=O)[nH]2)CC1	5.0	-0.6	18.8*	0.5	5.5	2.4	>50
COC(C(=O)NC1CC1)c1ccccc1 (stereo unspecified)	-1.7	-0.4	-2.4	30.7	2.2	1.0	·
CCOC(=O)c1ccc(NC(=S)Nc2ccc3[nH]c(=O)[nH]c3c2)cc1	19.2	-2.7	2.0	4.1	6.1	3.0	·
CCOc1ccccc1N(C)S(=O)(=O)c1ccc2c(c1)N(C(C)=O)CCO2	·	·	1.4	·	·	·	·
COC(=O)c1cc(=O)n2c(sc3ccccc32)c1C#N	66.3*	88.1*	44.8*	-1.0	3.4	0.7	4.11*
Cc1nonc1NC(=O)CSc1nnc(N)s1	·	·	-5.9	·	·	·	·
O=C(Nc1nc2ccccc2[nH]1)NC1CCCCC1	·	·	-0.4	·	·	·	·
O=C(Nc1ccccc1)C(=O)Nc1ccccn1	-2.1	-6.5	-3.6	-4.7	2.4	0.1	·
NC(=O)c1ccsc1NC(=O)COC(=O)C1CC2CCCC(C1)C2=O (stereo unspecified)	0.2	-2.5	3.1	0.8	30.0	-0.1	·
NC(=O)c1ccccc1NC(=O)/C=C/c1ccc(Cl)cc1	0.7	1.2	22.7*	-6.3	1.9	0.5	>50
CCN1CCc2nc(NC(=O)CC(c3ccccc3)c3ccccc3)sc2C1	5.5	60.0*	30.8*	-1.1	13.0	0.4	15.6*
Oc1ccccc1-c1csc(-c2ccccc2)n1	-1.4	-1.7	1.1	2.4	-10.0	16.7	·
CCOC(=O)CC(NC(=O)CCS(=O)(=O)c1ccc2c(c1)n(C)c(=O)c(=O)n2C)c1ccc(C)cc1 (stereo unspecified)	·	·	-0.4	·	·	·	·
Oc1ccc(/C=N/Nc2ccc3ccccc3c2)c(O)c1	15.4	33.2	16.4*	-1.5	28.2	-0.1	>50
COc1ccc(Cn2c(O)c(C=Nc3ccccc3)c3ccccc3c2=O)cc1	-6.8	-19.6	-5.5	1.0	3.2	·	·
N=c1c(S(=O)(=O)c2ccc(Cl)cc2)cc2c(=O)n3ccccc3nc2n1Cc1cccnc1	·	·	32.9*	·	·	·	?
SMILES	Runt-CBFb FRET	Runt-SMMHC FRET	RanGTP-Imp inh	TNF death inh	Hck Nef HTS	L929 necroptosis	YIC counter
CCN(CC)CCCN1C(=O)C(O)=C(C(=O)c2ccc(C)o2)C1c1ccc(C)o1 (stereo unspecified)	1.7	3.8	-1.2	0.8	0.7	-0.1	·
O=C(/C=C/c1ccc[nH]1)c1ccc(F)cc1	27.6	2.7	28.1*	0.0	19.4	1.1	24.8*
CCCc1noc(-c2cccc([N+](=O)[O-])c2)n1	-0.2	2.5	24.4*	1.8	-19.3	0.4	>50
COc1ccc(CNC(=O)C2CC(=O)N(C3CCCCC3)C2)cc1 (stereo unspecified)	·	·	21.1*	·	·	·	>50
COc1ccc(C)cc1Nc1n[n+](-c2ccccc2)c(-c2ccc(SC)cc2)s1	·	·	-0.4	·	·	·	·
Cc1c(CC(=O)NCCCO)c(=O)oc2cc3c(cc12)CCC(C)(C)O3	·	·	0.2	·	·	·	·
CCC(C)N=Cc1c(NCc2ccco2)nc2c(C)cccn2c1=O (stereo unspecified)	7.9	15.7	1.9	-1.9	4.0	-0.2	·
C#Cc1ccc(CN2CCC(C(=O)Nc3ccc(Oc4ccccc4)nc3)CC2)cc1	·	·	7.3	·	·	·	·
Cn1c(=O)cc(OCCCC(=O)NCc2ccccn2)c2ccccc21	-6.1	0.1	22.5*	-4.8	2.4	0.9	>50
N#Cc1c(N)n(-c2ccccc2N)c2nc3ccccc3nc12	9.2	7.4	3.0	-6.7	24.5	0.3	·
CCOC(=O)C1CCN(c2cc(=O)n(C3CCCCC3)c(=O)[nH]2)CC1	-1.5	3.1	51.1*	-3.6	0.4	0.2	>50
Cc1ccc(-c2cc3nc(-c4ccccc4)cc(N4CCC5(CC4)OCCO5)n3n2)cc1	-5.0	-3.3	29.5*	0.2	6.3	-0.4	5.56*
O=C(/C=C/c1ccc[nH]1)c1ccccc1	25.1	11.1	22.8*	0.9	21.2	12.9	31.6*
c1ccc2c(N3CCCCC3)nc(N3CCCCC3)nc2c1	-0.9	-6.8	5.7	1.5	8.1	-0.5	·
CCC1CCCCN1S(=O)(=O)c1ccc(C(=O)N(CCCN(C)C)c2nc3cc4c(cc3s2)OCO4)cc1 (stereo unspecified)	·	·	-0.9	·	·	·	·
CC(=O)N(/N=C1\Sc2ccccc2C1=O)c1ccccc1C	·	-8.7	23.8*	-8.1	0.0	0.5	39.9*
Cc1ccc(/C=C2/C(=O)c3ccc(C(=O)O)cc3C2=O)o1	32.0	19.4	19.4*	-1.3	41.3	3.0	>50
CCOC(=O)C(=O)Nc1cc(C(=O)OC)cc(C(=O)OC)c1	-1.1	3.0	16.1*	0.1	-8.9	2.3	>50
O=C(NCCCO)c1ccc2[nH]c3c(c2c1)CCCC3	3.3	1.0	11.5	1.2	-0.3	-0.2	·
